From ChEMBL document CHEMBL3393009 (J Med Chem, 2015)
The source made the active and inactive calls. The calls are words filed in the database; no cut-off is given here.

What was measured:
[1] = target: Leucine-rich repeat serine/threonine-protein kinase 2 (Homo sapiens, UniProt Q5S007); experiment: Inhibition of full length LRRK2 (unknown origin) expressed in HEK293 cells assessed as reduction in S935 phosphorylation incubated for 90 mins by ELISA method; format: cell-based
[2] = Clearance in rat liver microsomes; format: ADME; conditions: read-out: CLH
Rattus norvegicus [3] = experiment: Volume of distribution at steady state in rat at 5 mg/kg, po; format: ADME, organism-based; parameters: dose 5 mg/kg, route oral; conditions: in vivo
[4] = Tmax in dog at 5 mg/kg, po; format: ADME, organism-based, Canis lupus familiaris; parameters: dose 5 mg/kg, route oral; conditions: in vivo
Canis familiaris = experiment: Volume of distribution at steady state in dog at 5 mg/kg, po; format: ADME, organism-based, Canis lupus familiaris; parameters: dose 5 mg/kg, route oral; conditions: in vivo
[5] = Oral bioavailability in dog at 5 mg/kg; format: ADME, organism-based, Canis lupus familiaris; conditions: in vivo
[6] = Tmax in non-human primate at 5 mg/kg, po; format: ADME, organism-based; parameters: dose 5 mg/kg, route oral; conditions: monkey, in vivo
[7] = Oral bioavailability in non-human primate at 5 mg/kg; format: ADME, organism-based; conditions: monkey, in vivo
Mus musculus [8] = experiment: Inhibition of wild type LRRK2 […] phosphorylation in BAC-transgenic C57BL/6J mouse kidney at 3 to 100 mg/kg, sc measured after 90 mins post dose; format: functional; conditions: dose mg/kg 3-100; route subcutaneous
In short: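 Mice given compound subcutaneously in 10% NMP/20% SBECD vehicle: four-month-old C57BL/6J (wild type) or seven-month-old LRRK2 BAC-Tg G2019S. Tissues collected 90 min after dose. pS935, and pS1292 (custom antibody) in transgenic brain, read by Western blot of brain/kidney lysates against vehicle controls. Mean ± SEM.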

Mus musculus [9] = experiment: Potency index, ratio of IC50 for LRRK2 […] mutant […] phosphorylation in BAC-transgenic mouse at 3 to 100 mg/kg, sc to IC50 for wild type LRRK2 […] phosphorylation in BAC-transgenic C57BL/6J mouse brain at 3 to 100 mg/kg, sc; format: functional
In short: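 Four-month-old C57BL/6J mice and seven-month-old LRRK2 BAC-transgenic G2019S mice received single subcutaneous doses. Vehicle was 10% NMP in 20% SBECD. Brain was collected 90 min after dosing and snap frozen. LRRK2 pS935 phosphorylation was measured in brain lysate. An unbound-drug IC50 was estimated from the dose–response in each strain.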

[10] = Toxicity in Wistar Han rat at 6 to 60 mg/kg, po bid for 14 days; format: organism-based; parameters: dose 6-60 mg/kg, route oral; conditions: in vivo
In short: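 Exploratory 14-day study in Wistar Han rats (200–300 g, 8–11 weeks old at start). Dosing was by oral gavage twice daily in 10% propylene glycol/20% PEG400/70% 9.5% methocellulose. Unbound plasma exposure was measured on days 1 and 11. Endpoints were RBC parameters, electrolytes, food consumption, body weight, clinical chemistry, urinary renal biomarkers and kidney appearance.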

[11] = Drug coverage index, ratio of average concentration ( 0 to 24 hrs) in Wistar Han rat at 6 to 60 mg/kg, po bid for 14 days to IC50 for LRRK2 […] phosphorylation in Wistar Han rat brain at 6 to 60 mg/kg, po bid for 14 days; format: ADME, organism-based; conditions: in vivo
In short: (§1)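 Wistar Han rats (200–300 g, 8–11 weeks old) were dosed by oral gavage twice daily for 14 days. Vehicle was 10% propylene glycol/20% PEG400/70% 9.5% methocellulose.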

Rattus norvegicus [12] = experiment: Toxicity in Wistar Han rat assessed as changes in lung parameters at 6 to 60 mg/kg, po bid for 14 days by H and E staining method; format: organism-based; parameters: dose 6-60 mg/kg, route oral; conditions: in vivo, 336 h
[13] = Drug coverage index, ratio fCmax in Wistar Han rat at 20 mg/kg, po bid for 14 days to IC50 for LRRK2 […] phosphorylation in Wistar Han rat brain at 6 to 60 mg/kg, po bid for 14 days; format: ADME, organism-based; conditions: in vivo, 336 h; in short: as §1
Rattus norvegicus [14] = experiment: Drug coverage index, ratio fAUC in Wistar Han rat at 6 mg/kg, po bid for 14 days to IC50 for LRRK2 […] phosphorylation in Wistar Han rat brain at 6 to 60 mg/kg, po bid for 14 days; format: ADME, organism-based; conditions: in vivo, 336 h; in short: as §1
[15] = target: Tyrosine-protein kinase JAK2 (Homo sapiens, UniProt O60674); experiment: Inhibition of JAK2 (JH1 domain-catalytic) (unknown origin) at 1 uM
Sequence of Tyrosine-protein kinase JAK2 (O60674 whole entry, the tested form may be a part): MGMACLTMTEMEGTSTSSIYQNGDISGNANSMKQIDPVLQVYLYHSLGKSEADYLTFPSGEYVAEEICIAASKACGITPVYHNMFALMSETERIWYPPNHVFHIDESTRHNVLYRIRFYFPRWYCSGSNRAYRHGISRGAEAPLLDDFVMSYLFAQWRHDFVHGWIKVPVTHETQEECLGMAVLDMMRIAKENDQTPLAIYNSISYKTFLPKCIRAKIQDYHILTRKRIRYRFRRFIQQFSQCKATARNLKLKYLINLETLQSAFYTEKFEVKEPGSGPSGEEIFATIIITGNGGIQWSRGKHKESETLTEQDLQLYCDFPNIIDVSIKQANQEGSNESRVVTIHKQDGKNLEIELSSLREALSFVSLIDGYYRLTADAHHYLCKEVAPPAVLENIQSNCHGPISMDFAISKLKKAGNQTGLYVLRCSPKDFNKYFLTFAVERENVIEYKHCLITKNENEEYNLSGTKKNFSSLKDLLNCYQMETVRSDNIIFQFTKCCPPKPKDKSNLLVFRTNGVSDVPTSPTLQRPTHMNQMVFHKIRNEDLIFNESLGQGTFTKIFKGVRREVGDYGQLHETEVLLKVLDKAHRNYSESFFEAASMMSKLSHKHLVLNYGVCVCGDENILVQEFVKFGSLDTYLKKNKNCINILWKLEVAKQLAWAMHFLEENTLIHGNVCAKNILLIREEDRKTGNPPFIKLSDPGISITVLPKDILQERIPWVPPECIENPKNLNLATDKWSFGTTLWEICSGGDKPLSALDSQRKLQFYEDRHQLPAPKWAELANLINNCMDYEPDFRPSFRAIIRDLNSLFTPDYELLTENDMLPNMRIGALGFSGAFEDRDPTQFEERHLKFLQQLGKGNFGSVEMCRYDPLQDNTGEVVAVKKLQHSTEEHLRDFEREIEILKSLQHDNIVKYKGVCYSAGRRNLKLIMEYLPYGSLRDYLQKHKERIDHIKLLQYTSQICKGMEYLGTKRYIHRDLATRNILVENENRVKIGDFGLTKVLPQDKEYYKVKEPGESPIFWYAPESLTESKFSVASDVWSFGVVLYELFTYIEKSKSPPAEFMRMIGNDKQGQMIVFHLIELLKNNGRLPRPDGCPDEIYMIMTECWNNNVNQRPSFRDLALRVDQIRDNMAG

Sequence of Leucine-rich repeat serine/threonine-protein kinase 2 (Q5S007 whole entry): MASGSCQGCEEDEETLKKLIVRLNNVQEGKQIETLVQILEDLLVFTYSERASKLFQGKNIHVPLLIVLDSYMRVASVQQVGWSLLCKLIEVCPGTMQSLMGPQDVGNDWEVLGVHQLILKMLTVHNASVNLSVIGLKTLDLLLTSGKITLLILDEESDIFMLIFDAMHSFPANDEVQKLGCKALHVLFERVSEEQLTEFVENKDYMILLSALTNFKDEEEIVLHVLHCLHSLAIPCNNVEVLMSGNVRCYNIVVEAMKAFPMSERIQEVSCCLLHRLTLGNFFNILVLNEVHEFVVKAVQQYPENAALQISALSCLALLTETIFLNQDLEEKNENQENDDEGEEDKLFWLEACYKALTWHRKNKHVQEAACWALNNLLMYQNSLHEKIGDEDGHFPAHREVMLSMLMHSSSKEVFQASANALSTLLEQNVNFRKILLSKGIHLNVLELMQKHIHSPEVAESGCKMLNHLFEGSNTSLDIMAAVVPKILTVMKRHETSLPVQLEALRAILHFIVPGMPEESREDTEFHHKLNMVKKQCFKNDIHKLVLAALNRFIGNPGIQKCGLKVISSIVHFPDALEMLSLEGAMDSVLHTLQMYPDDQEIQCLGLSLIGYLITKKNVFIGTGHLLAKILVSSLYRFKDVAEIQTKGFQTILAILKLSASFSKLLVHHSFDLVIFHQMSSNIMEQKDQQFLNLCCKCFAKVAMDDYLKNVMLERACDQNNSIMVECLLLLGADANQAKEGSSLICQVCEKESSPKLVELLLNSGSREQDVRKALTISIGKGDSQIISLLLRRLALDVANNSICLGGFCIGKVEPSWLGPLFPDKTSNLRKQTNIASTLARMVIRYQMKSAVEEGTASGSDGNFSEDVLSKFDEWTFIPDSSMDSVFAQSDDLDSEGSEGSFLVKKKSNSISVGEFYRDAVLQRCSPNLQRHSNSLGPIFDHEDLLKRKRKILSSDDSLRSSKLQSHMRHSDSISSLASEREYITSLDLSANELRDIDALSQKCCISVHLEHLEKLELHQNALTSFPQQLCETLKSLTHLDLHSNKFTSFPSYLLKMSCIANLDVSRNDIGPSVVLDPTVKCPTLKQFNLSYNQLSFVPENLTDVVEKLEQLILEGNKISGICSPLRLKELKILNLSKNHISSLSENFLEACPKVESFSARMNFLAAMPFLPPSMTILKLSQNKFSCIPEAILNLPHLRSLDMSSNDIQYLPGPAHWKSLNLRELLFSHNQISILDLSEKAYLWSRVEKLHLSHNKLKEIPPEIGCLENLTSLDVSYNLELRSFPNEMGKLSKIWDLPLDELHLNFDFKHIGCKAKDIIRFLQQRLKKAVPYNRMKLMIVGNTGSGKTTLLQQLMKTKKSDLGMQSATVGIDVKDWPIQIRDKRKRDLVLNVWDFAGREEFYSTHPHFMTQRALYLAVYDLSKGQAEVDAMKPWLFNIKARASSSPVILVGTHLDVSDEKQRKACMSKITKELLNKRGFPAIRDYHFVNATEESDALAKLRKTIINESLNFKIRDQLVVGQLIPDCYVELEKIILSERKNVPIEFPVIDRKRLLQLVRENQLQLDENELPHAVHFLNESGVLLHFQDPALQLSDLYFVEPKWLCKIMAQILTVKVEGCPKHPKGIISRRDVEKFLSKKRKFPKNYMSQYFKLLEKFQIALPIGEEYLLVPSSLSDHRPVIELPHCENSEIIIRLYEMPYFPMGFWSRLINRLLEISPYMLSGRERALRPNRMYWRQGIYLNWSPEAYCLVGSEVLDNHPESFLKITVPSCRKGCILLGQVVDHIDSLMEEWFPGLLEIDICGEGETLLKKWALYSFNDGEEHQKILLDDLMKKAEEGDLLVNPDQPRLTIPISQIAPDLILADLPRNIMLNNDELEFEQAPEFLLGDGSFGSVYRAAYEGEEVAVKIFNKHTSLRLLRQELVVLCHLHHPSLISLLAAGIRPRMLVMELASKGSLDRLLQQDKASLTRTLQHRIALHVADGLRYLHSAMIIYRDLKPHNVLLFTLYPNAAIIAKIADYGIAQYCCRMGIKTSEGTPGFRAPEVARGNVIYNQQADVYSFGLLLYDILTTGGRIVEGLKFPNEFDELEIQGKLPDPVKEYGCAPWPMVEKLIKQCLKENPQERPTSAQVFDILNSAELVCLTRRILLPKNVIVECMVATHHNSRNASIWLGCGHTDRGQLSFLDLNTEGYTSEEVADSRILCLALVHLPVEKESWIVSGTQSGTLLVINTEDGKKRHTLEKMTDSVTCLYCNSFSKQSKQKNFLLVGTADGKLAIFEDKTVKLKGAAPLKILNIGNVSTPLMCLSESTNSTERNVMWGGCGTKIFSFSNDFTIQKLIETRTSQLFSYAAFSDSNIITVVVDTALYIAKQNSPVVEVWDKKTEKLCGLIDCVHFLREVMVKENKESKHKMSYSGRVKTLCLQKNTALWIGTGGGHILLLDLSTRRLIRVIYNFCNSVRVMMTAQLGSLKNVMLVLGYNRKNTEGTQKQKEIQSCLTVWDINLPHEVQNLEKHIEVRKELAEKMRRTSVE

N#Cc1cccc(-c2c[nH]c3ncnc(N4CCOCC4)c23)c1
IC50 [1]: 25 nM | CLint scaled [2]: 131 mL/min/kg | Vdss (Rattus norvegicus [3]): 1.83 L/kg | Tmax [4]: 0.38 h | Vdss (Canis familiaris): 0.92 L/kg | bioavailability [5]: 0.6% | Tmax [6]: 2 h | bioavailability [7]: 3.5% | fIC50 (Mus musculus [8]): 11 nM | Ratio IC50 (Mus musculus [9]): 10 | MTD at 336 h [10]: > 60 mg/kg/day | Ratio [11]: 31 | Activity (Rattus norvegicus [12]): Non-toxic | Ratio [13]: 25 | Ratio (Rattus norvegicus [14]): 2 | inhibition [15]: inactive
